# An excerpt weighted towards active compounds, which were near 1.3% of everything screened.
# ASAP1 inh: inhibitors of human ASAP1 ArfGAP activity, primary screen, biochemical, fluorescence polarization. inhibition, % at 16.5 µM. AID 624377, 2012. 0.19% of 360,000 active. Arf-GAP with SH3 domain, ANK repeat and PH domain-containing protein 1 (Homo sapiens), …. ASAP1-stimulated ARF1 GTP hydrolysis, GDP FP detection; in the data active = inhibition above about 25%;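 note: 0% = vehicle with enzyme and substrate and 100% = no enzyme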
# LEDGF integ inh: blockers of LEDGF/p75-dependent integrase strand transfer – biochemical, TR-FRET, high throughput, primary screen; HIV-1 integrase (with human LEDGF/p75); TR-FRET IN-LEDGF/p75 DNA integration, Eu/Cy5; inhibition, % at 3.7 µM; 0.64% of 370,000 active; AID 743269, 2014;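 active = inhibition above the screen-wide mean plus 3 SD, cut at about 13% in these data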;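 note: signal is the Cy5 over europium emission ratio at 671 and 618 nm; 0% = plate median of compound wells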
# ARFGAP1 inhibitor: inhibitors of rat ARFGAP1 GAP activity, primary screen, biochemical, fluorescence polarization, GDP tracer; inhibition, % at 16.5 µM; ADP-ribosylation factor GTPase-activating protein 1 (Rattus norvegicus), Q62848; Arfgap1-stimulated ARF1 GTP hydrolysis, GDP FP detection; 0.26% of 360,000 active;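 active = inhibition above a per-plate limit, mean inhibition of low control wells plus 3 SD, cut at about 25% in these data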;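 note: 0% = DMSO wells with enzyme and 100% = wells lacking Arfgap1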
# Target sequence (Q62848 1-136 limits assumed): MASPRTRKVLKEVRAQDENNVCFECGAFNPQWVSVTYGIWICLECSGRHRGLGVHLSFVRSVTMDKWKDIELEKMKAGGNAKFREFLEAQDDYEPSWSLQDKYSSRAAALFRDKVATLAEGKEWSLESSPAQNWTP
#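 Material: truncated rat Arfgap1 GAP domain; Incubation: compound-enzyme preincubation 20 min, reaction 120 min, detection 60 min, 25 °C; Read-out: percent inhibition of Arfgap1-stimulated GTP hydrolysis; Technique: FP, GDP Alexa 633 tracer displaced from anti-GDP antibody, 620/688 nm; Controls: No-Arfgap1 wells (100%) versus DMSO full-reaction wells (0%); Replication: single well per compound.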
# TDP2 inh: human TDP2 enzyme inhibitors, primary screen, biochemical, epi absorbance, recombinant enzyme | AID 720702, 2013 | Tyrosyl-DNA phosphodiesterase 2 (Homo sapiens), O95551 | inhibition, % at 12.8 µM | 0.34% of 370,000 active | T5PNP hydrolysis, p-nitrophenol absorbance 415 nm;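 active = inhibition above the mean of all tested compounds plus 3 SD, set per campaign, cut at about 25% in these data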;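 note: 0% = DMSO with enzyme and 100% = buffer with substrate but no TDP2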
# Target sequence (O95551 whole entry, looked up): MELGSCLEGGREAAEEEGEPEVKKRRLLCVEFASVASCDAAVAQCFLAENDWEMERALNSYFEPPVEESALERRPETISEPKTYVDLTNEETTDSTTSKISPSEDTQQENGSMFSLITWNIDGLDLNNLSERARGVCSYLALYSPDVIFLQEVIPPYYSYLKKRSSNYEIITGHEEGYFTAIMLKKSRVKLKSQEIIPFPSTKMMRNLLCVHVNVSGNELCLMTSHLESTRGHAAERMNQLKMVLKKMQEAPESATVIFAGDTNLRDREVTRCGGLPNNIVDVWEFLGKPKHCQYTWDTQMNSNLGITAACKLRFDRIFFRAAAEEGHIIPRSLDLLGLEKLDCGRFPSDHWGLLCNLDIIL
#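 Assay system: recombinant human TDP2 / Reagent: T5PNP substrate at 5 mM, a TopII-DNA adduct mimic / Measured by: epi absorbance from released p-nitrophenol / Evaluation: % inhibition relative to enzyme-containing and enzyme-free wells / Control set: enzyme-free and DMSO wells / Replicates: each compound tested once, singlicate / Schedule: enzyme reaction with compound for 2 h at 37 °C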
# Casp6 inh: human caspase-6 inhibitors, primary screen, biochemical, VEID-R110 fluorescence, single point, set 2; inhibition, % at 12.5 µM; 0.53% of 350,000 active; AID 686996, 2013; P55212; purified caspase-6, Z-VEID-R110 cleavage fluorescence;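 active = mean inhibition across replicates at least about 35%, with every replicate also reaching that limit, limit read from the data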;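 note: 0% = median of neutral control wells and 100% = no fluorescence left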
# An asterisk follows results filed as active; . = no result given.
SMILES,ASAP1 inh,LEDGF integ inh,ARFGAP1 inhibitor,TDP2 inh,Casp6 inh
O=C(Nc1c(-c2ccccc2)[nH][nH]c1=O)c1cnccn1,10,-3,-4,5,0
Cc1ccc(C2=NOC(=O)/C2=C\c2ccc(C)o2)cc1,-3,4,-7,-7,41*
O=C(O)Cc1sc(N/N=C\c2ccccc2)nc1-c1ccccc1,5,25*,0,10,.
COCCCN(C(=O)c1cc(-c2ccco2)nc2ccccc12)c1c(N)n(Cc2ccccc2)c(=O)[nH]c1=O,2,36*,-14,-7,15
CC1CCN(C(=O)COC(=O)/C=C/c2ccco2)CC1,0,4,1,5,49*
COc1cc(/C=N/NC(=O)c2cc(C)oc2C)ccc1OCc1ccccc1,3,84*,13,3,0
COc1ccc(/C=N/NC(=O)c2ccc(=O)[nH]n2)cc1OC,7,0,1,-6,-5
CNc1cccccc1=S,-1,23*,-1,9,.
Cc1cc(C)c2nc(N3C(=O)C(O)=C(C(=O)c4ccco4)C3c3ccco3)sc2c1 (stereo unspecified),-1,8,-4,-9,68*
CC(C)CC(=O)Nc1ccnn1C1CCN(C(=O)c2ccccc2F)CC1,-5,0,5,-6,3
COc1ccc2c(c1)c(=O)oc1c(C)c(OC(C)C(=O)N[C@@H](Cc3c[nH]c4ccc(O)cc34)C(=O)O)ccc12 (stereo partly specified),1,2,-1,6,39*
COc1ccc(N(C(=O)c2snc(C(N)=O)c2N)C(C(=O)NC2CCCC2)c2ccco2)c(OC)c1 (stereo unspecified),-3,-2,-6,-6,63*
CN1C(=O)c2cc(NC(=O)c3cccc(F)c3)ccc2OC[C@@H]2O[C@@H](CC(=O)N3CCc4ccccc4C3)CC[C@H]21,.,.,.,.,56*
COc1ccc(OC)c(NC(=O)CSc2sc3c(O)cc(=O)[nH]c3c2C#N)c1,5,0,-5,-1,43*
CCOc1cc(N2CCOCC2)c(OCC)cc1NC(=O)CSc1ncccn1,2,-3,-11,0,-1
Cc1ccc(-n2nc(-c3ccco3)cc2C(=O)O)cc1,-6,9,-10,1,55*
Cc1ccc(C(=O)O)cc1-c1ccc(C=C2C(=O)c3ccccc3C2=O)o1,-2,5,-5,-4,37*
CCNC(=O)Cc1ccc(S(=O)(=O)N2CCOCC2)s1,-11,-5,3,-9,5
O=C1C(Cl)=C(NCCCO)C(=O)c2ccccc21,1,4,-11,12,.
CC(CN1CCCCC1)C(=O)NNC(=O)C12CC3CC(CC(C3)C1)C2 (stereo unspecified),-17,-6,-14,-12,43*
Cc1ccc([C@@H]2CC=C(C(=O)O)[C@H](c3ccc(C(C)(C)C)cc3)N2S(=O)(=O)c2ccc(C)cc2)cc1,0,5,-12,-5,46*
CC1=NOC(=O)/C1=C/c1ccc(N(C)C)cc1,12,1,1,18,.
CCS(=O)(=O)c1nc(S(=O)(=O)c2ccc(Cl)cc2)c(N2CCC3(CC2)OCCO3)s1,-15,3,-5,3,0
O=C(O)c1ccc(/C=C/c2ccc3cccc(O)c3n2)cc1,11,3,-5,9,9
O=C(CCS(=O)(=O)c1ccc(Cl)cc1)Nc1nnc(-c2cccs2)o1,-8,1,4,2,1
SMILES,ASAP1 inh,LEDGF integ inh,ARFGAP1 inhibitor,TDP2 inh,Casp6 inh
O=C1/C(=C\c2ccc([N+](=O)[O-])cc2)CCc2ccccc21,1,4,-13,-9,2
C=C(C)C(=O)Nc1cccc(C2=NOC3(C2)C[C@H](C(N)=O)N(C(=O)c2ccccc2C(=O)c2ccccc2)C3)c1 (stereo partly specified),10,12,11,-6,63*
COC(=O)Cc1cc(=O)n(-c2nc3ccccc3[nH]2)[nH]1,0,10,-3,-11,44*
NS(=O)(=O)c1ccc(NC(=S)NCc2ccccc2Cl)cc1,8,-3,13,-2,.
COC(=O)CCCCC1SCC2NC(=O)NC21O (stereo unspecified),-1,41*,8,7,0
O=C(O)COc1ccccc1/C=N/NC(=O)CSc1nnc(SCc2cccc3ccccc23)s1,2,-1,-11,13,37*
COC(=O)C1C(O)C(C)C(O)C(C)(O)/C=C\C=C(/C)C(=O)Nc2c(C)c(OC(C)=O)c3c(c2O)C(=O)C(C)=C2OCOC(=C23)/C(C)=C/C(C)(O)C(O)C(C)C1O (stereo unspecified),1,7,7,15,57*
N#CC1C=Cc2ccccc2N1C(=O)c1ccccc1 (stereo unspecified),15,-3,-4,11,2
O=C(O)COc1ccccc1/C=N/NC(=O)CSc1nnc(SCc2ccc(Cl)cc2)s1,-17,6,-3,-23,23
Cc1ccc(N2CC(C(=O)Nc3ccc(S(=O)(=O)N4CCCC4)cc3)CC2=O)cc1 (stereo unspecified),10,0,2,-7,.
Cc1ccc(C(=O)Nc2cccc(C(F)(F)F)c2)cc1NC(=O)c1c[nH]c2cc(C(F)(F)F)ccc2c1=O,-4,-1,0,-12,0
CCOc1cc(N2CCOCC2)c(OCC)cc1NS(=O)(=O)c1cc(NC(C)=O)ccc1OC,-5,-5,-6,11,37*
CCc1ccc(S(=O)(=O)/N=C2\C=C(Nc3ccc(C(=O)O)cc3)C(=O)c3ccccc32)cc1,-1,29*,-9,72*,97*
CCOc1cc(/C=N/NC(=O)C(=O)NCC2CCCO2)ccc1OCC(=O)N1CCOCC1 (stereo unspecified),-6,2,10,8,-5
O=C(COC(=O)Cc1ccc(S(=O)(=O)N2CCOCC2)s1)Nc1ccc(F)cc1F,-2,-6,2,-2,43*
O=C1CN(C(=O)NCC(=O)N[C@@H](Cc2ccccc2)C(=O)O)c2ccccc2N1,-7,-1,-13,-3,-3
CCN=C1S/C(=C/c2ccc(-c3ccc(Cl)cc3C(=O)O)o2)C(=O)N1CC,7,4,5,-7,36*
COC(=O)c1sc(N2C(=O)C(=O)/C(=C(/O)c3ccccc3)C2c2ccco2)nc1C (stereo unspecified),5,0,6,9,37*
COc1cc(OC)c(-c2nn3c(C4CCCCC4)nnc3s2)cc1OC,3,0,1,-7,43*
CC1(C(=O)NS(=O)(=O)C2CC2)CCCN(C(=O)COc2ccc(Cl)cc2Cl)C1 (stereo unspecified),-1,0,2,6,-2
O=C(CCS(=O)(=O)c1ccc(Br)cc1)NC1CCCCCC1,-3,-5,-3,-11,61*
